Source: ChEMBL document CHEMBL1125042, “Hypolipidemic activity of rifamycin derivatives” (J Med Chem, 1990)
≈ marks a conversion by molar mass, not a printed value.

Assays:
Assay type in all cases: functional
Rattus norvegicus [1] = assay: Tested for hypolipidemic activity in male rats, cholesterol was determined in serum at 20 mg/kg
Method in brief: (§1)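 Groups of eight male Wistar rats (200–230 g) dosed orally in PEG 400, either daily for 7 days (killed 24 h after the last dose) or for 4 days with a second dose on day 4 (killed 16 h later). Fasted 16 h. Paired sera pooled, lipoproteins separated by ultracentrifugation (1.006 and 1.040 g/cm³), HDL taken as the infranatant. Cholesterol measured enzymatically; % vs vehicle, mean ± SEM of four pools.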

Staphylococcus aureus = assay: Antibacterial activity against Staphylococcus aureus 10B
Method in brief: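 Agar dilution on DST agar with 2-fold drug dilutions. Inoculum of 10⁴ viable S. aureus 10B was taken from liquid-nitrogen stock, thawed 30 min and not subcultured. It was applied by multipoint replicator and incubated overnight at 37 °C. MIC is the lowest concentration inhibiting growth relative to control cultures.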

Rattus norvegicus [2] = assay: Hypolipidemic activity was determined in male rats, and high-density lipoprotein level was determined at 20 mg/kg
Method in brief: (§2)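 Male Wistar rats (200–230 g), eight per group, were dosed orally in PEG 400 at 8 a.m. for 4 days, plus a second dose at 4 p.m. on day 4. Rats were fasted 16 h and killed 16 h after the last dose. Sera from pairs of rats were pooled. LDL (up to 1.040 g/cm³) was separated by ultracentrifugation and the HDL infranatant taken. Cholesterol was measured enzymatically. Results are % versus vehicle control, mean ± SEM of four pools, Student's t test.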

Rattus norvegicus [3] = assay: Hypolipidemic activity was determined in male rats, and low-density lipoprotein level was determined at 20 mg/kg; method in brief: as §2
Rattus norvegicus [4] = assay: Hypolipidemic activity was determined in male rats, and low-density lipoprotein level was determined at 50 mg/kg; method in brief: as §2
Rattus norvegicus [5] = assay: Tested for hypolipidemic activity in male rats, cholesterol was determined in serum at 50 mg/kg; method in brief: as §1
Rattus norvegicus [6] = assay: Hypolipidemic activity was determined in male rats, and high-density lipoprotein level was determined at 50 mg/kg; method in brief: as §2

Row | Compound | Activity (Rattus norvegicus [1]) [%] | MIC (Staphylococcus aureus) [µg/mL] | Activity (Rattus norvegicus [2]) [%] | Activity (Rattus norvegicus [3]) [%] | Activity (Rattus norvegicus [4]) [%] | Activity (Rattus norvegicus [5]) [%] | Activity (Rattus norvegicus [6]) [%]
1 | COC1/C=C/OC2(C)Oc3c(C)c(OC(=O)C(C)(C)C)c4c(c3C2=O)C(=O)C(N2CCN(Cc3c(C)cc(C)cc3C)CC2)=C(NC(=O)/C(C)=C\C=C\C(C)C(O)C(C)C(O)C(C)C(OC(C)=O)C1C)C4=O (configuration not stated) | -48 | 0.5 (≈ 0.502 µM) | -53 | -32 | – | – | –
2 | COC1/C=C/OC2(C)Oc3c(C)c(O)c4c(O)c(c5[nH]c(N6CCN(Cc7ccccc7)CC6)nc5c4c3C2=O)NC(=O)/C(C)=C\C=C\C(C)C(O)C(C)C(O)C(C)C(OC(C)=O)C1C (configuration not stated) | – | 0.005 (≈ 0.00558 µM) | – | – | -23 | -27 | -33
3 | CCC1CCC2CN(N=Cc3c4c(O)c5c(O)c(C)c6c(c5c3O)C(=O)C(C)(O/C=C/C(OC)C(C)C(OC(C)=O)C(C)C(O)C(C)C(O)C(C)/C=C/C=C(/C)C(=O)N4)O6)CCN2C1 (configuration not stated) | – | 0.005 (≈ 0.00561 µM) | – | – | -31 | -62 | -69
4 | COC1/C=C/OC2(C)Oc3c(C)c(O)c4c(O)c(c(C=O)c(O)c4c3C2=O)NC(=O)/C(C)=C\C=C\C(C)C(O)C(C)C(O)C(C)C(OC(C)=O)C1C (configuration not stated) | – | 0.01 (≈ 0.0138 µM) | – | – | 19 | -5 | -14
5 | COC1/C=C/OC2(C)Oc3c(C)c(O)c4c(O)c(c(C=NN5CCN(C6CCCC6)CC5)c(O)c4c3C2=O)NC(=O)/C(C)=C\C=C\C(C)C(O)C(C)C(O)C(C)C(OC(C)=O)C1C (configuration not stated) | – | 0.01 (≈ 0.0114 µM) | – | – | -60 | -62 | -59
6 | CCC1CCN(c2c3c(O)c4c(O)c(C)c5c(c4c2O)C(=O)C(C)(O/C=C/C(OC)C(C)C(OC(C)=O)C(C)C(O)C(C)C(O)C(C)/C=C/C=C(/C)C(=O)N3)O5)CC1 (configuration not stated) | -57 | < 0.1 | -61 | -51 | – | – | –
7 | COC1/C=C/OC2(C)Oc3c(C)c(O)c4c(O)c(c5nc6cc(C)ccc6nc5c4c3C2=O)NC(=O)/C(C)=C\C=C\C(C)C(O)C(C)C(O)C(C)C(OC(C)=O)C1C (configuration not stated) | – | < 0.008 | – | – | -21 | -14 | –
8 | COC1/C=C/OC2(C)Oc3c(C)c(O)c4c(O)c(c(N)c(O)c4c3C2=O)NC(=O)/C(C)=C\C=C\C(C)C(O)C(C)C(O)C(C)C(OC(C)=O)C1C (configuration not stated) | – | 0.003 (≈ 0.00421 µM) | – | – | 19 | -2 | 6
9 | COC1/C=C/OC2(C)Oc3c(C)c(O)c4c(O)c(c(N5CCNCC5C(=O)O)c(O)c4c3C2=O)NC(=O)/C(C)=C\C=C\C(C)C(O)C(C)C(O)C(C)C(OC(C)=O)C1C (configuration not stated) | – | 0.5 (≈ 0.605 µM) | – | – | 53 | -2 | 5
10 | COC1/C=C/OC2(C)Oc3c(C)c(O)c4c(O)c(c(N5CCCCC5)c(O)c4c3C2=O)NC(=O)/C(C)=C\C=C\C(C)C(O)C(C)C(O)C(C)C(OC(C)=O)C1C (configuration not stated) | -32 | < 0.1 | -36 | -19 | – | – | –
11 | COC1/C=C/OC2(C)Oc3c(C)c(O)c4c(O)c(c(N5CCC(C(C)C)CC5)c(O)c4c3C2=O)NC(=O)/C(C)=C\C=C\C(C)C(O)C(C)C(O)C(C)C(OC(C)=O)C1C (configuration not stated) | -61 | < 0.1 | -61 | -54 | – | – | –
12 | COC1/C=C/OC2(C)Oc3c(C)c(O)c4c(O)c(c(N5CCN(Cc6ccc(Cl)cc6)CC5)c(O)c4c3C2=O)NC(=O)/C(C)=C\C=C\C(C)C(O)C(C)C(O)C(C)C(OC(C)=O)C1C (configuration not stated) | – | 0.002 (≈ 0.00221 µM) | – | – | -85 | -74 | -73
13 | COC1/C=C/OC2(C)Oc3c(C)c(O)c4c(O)c(c(N5CCC(C(C)(C)C)CC5)c(O)c4c3C2=O)NC(=O)/C(C)=C\C=C\C(C)C(O)C(C)C(O)C(C)C(OC(C)=O)C1C (configuration not stated) | -51 | < 0.1 | -48 | -52 | – | – | –
14 | COC1/C=C/OC2(C)Oc3c(C)c(O)c4c(O)c(c(N5CCC(O)CC5)c(O)c4c3C2=O)NC(=O)/C(C)=C\C=C\C(C)C(O)C(C)C(O)C(C)C(OC(C)=O)C1C (configuration not stated) | 0 | < 0.1 | -3 | 13 | – | – | –
15 | COC1/C=C/OC2(C)Oc3c(C)c(O)c4c(O)c(c(C=NN5CCN6CCCCC6C5)c(O)c4c3C2=O)NC(=O)/C(C)=C\C=C\C(C)C(O)C(C)C(O)C(C)C(OC(C)=O)C1C (configuration not stated) | – | 0.005 (≈ 0.00579 µM) | – | – | -27 | -49 | -53
16 | COC1/C=C/OC2(C)Oc3c(C)c(O)c4c(=O)c(c5oc6cc(C)ccc6nc-5c4c3C2=O)NC(=O)/C(C)=C\C=C\C(C)C(O)C(C)C(O)C(C)C(OC(C)=O)C1C (configuration not stated) | – | 0.001 (≈ 0.00125 µM) | – | – | -21 | -14 | -21
17 | COC1/C=C/OC2(C)Oc3c(C)c(O)c4c(O)c(c(N5CCC(C(N)=O)CC5)c(O)c4c3C2=O)NC(=O)/C(C)=C\C=C\C(C)C(O)C(C)C(O)C(C)C(OC(C)=O)C1C (configuration not stated) | -9 | < 0.1 | -6 | 11 | – | – | –
18 | COC1/C=C/OC2(C)Oc3c(C)c(O)c4c(O)c(c(N5CCC(CO)CC5)c(O)c4c3C2=O)NC(=O)/C(C)=C\C=C\C(C)C(O)C(C)C(O)C(C)C(OC(C)=O)C1C (configuration not stated) | -14 | < 0.1 | -10 | -7 | – | – | –
19 | COC1/C=C/OC2(C)Oc3c(C)c(O)c4c(O)c(c(N5CCN(CC(C)C)CC5)c(O)c4c3C2=O)NC(=O)/C(C)=C\C=C\C(C)C(O)C(C)C(O)C(C)C(OC(C)=O)C1C (configuration not stated) | – | 0.005 (≈ 0.00597 µM) | – | – | -64 | -50 | -60
20 | COC1/C=C/OC2(C)Oc3c(C)c(O)c4c(O)c(c(N5CCN(Cc6ccccc6)CC5)c(O)c4c3C2=O)NC(=O)/C(C)=C\C=C\C(C)C(O)C(C)C(O)C(C)C(OC(C)=O)C1C (configuration not stated) | – | 0.004 (≈ 0.00459 µM) | – | – | -56 | -29 | -36
21 | Cc1cc(C)c(CN2CCN(C3=CC(=O)c4ccccc4C3=O)CC2)c(C)c1 | – | > 128 | – | – | 18 | -1 | 6
22 | Cc1cc(C)c(CN2CCNCC2)c(C)c1 | – | 128 (≈ 586 µM) | – | – | 0 | -7 | -5
23 | COC1/C=C/OC2(C)Oc3c(C)c(O)c4c(O)c(c(C=NN5CCN(Cc6c(C)cc(C)cc6C)CC5)c(O)c4c3C2=O)NC(=O)/C(C)=C\C=C\C(C)C(O)C(C)C(O)C(C)C(OC(C)=O)C1C (configuration not stated) | – | 0.05 (≈ 0.0531 µM) | – | – | -39 | -81 | -79
24 | COC1/C=C/OC2(C)Oc3c(C)c(O)c4c(O)c(c5c(c4c3C2=O)=NC2(CCN(CC(C)C)CC2)N=5)NC(=O)/C(C)=C\C=C\C(C)C(O)C(C)C(O)C(C)C(OC(C)=O)C1C (configuration not stated) | – | 0.001 (≈ 0.00118 µM) | – | – | 14 | -7 | -21
25 | CO[C@H]1/C=C/O[C@@]2(C)Oc3c(C)c(O)c4c(O)c(cc(O)c4c3C2=O)NC(=O)/C(C)=C\C=C\[C@H](C)[C@H](O)[C@@H](C)[C@@H](O)[C@@H](C)[C@H](OC(C)=O)[C@@H]1C [RIFAMYCIN] | – | 0.001 (≈ 0.00143 µM) | – | – | 21 | 4 | 1
26 | COC1/C=C/OC2(C)Oc3c(C)c(O)c4c(O)c(c(O)c(O)c4c3C2=O)NC(=O)/C(C)=C\C=C\C(C)C(O)C(C)C(O)C(C)C(OC(C)=O)C1C (configuration not stated) | – | 0.1 (≈ 0.14 µM) | – | – | 41 | 4 | 15
27 | COC1/C=C/OC2(C)Oc3c(C)c(O)c4c(O)c(c(C=NN5CCN(Cc6cccc7ccccc67)CC5)c(O)c4c3C2=O)NC(=O)/C(C)=C\C=C\C(C)C(O)C(C)C(O)C(C)C(OC(C)=O)C1C (configuration not stated) | – | 0.02 (≈ 0.0211 µM) | – | – | -35 | -69 | -75
